# Laboratory results taken from ChEMBL document CHEMBL5653631, “A Potent and Selective ULK1 Inhibitor Suppresses Autophagy and Sensitizes Cancer Cells to Nutrient Stress” (iScience, 2018).
# What was measured:
# [1] = target: Tyrosine-protein kinase FRK (Homo sapiens) (UniProt P42685); experiment: Inhibition of human recombinant FRK at 40 nM in presence of ATP by radiometric assay relative to control
# [2] = target: Serine/threonine-protein kinase MRCK alpha (Homo sapiens) (UniProt Q5VT25); experiment: Inhibition of human recombinant MRCKa at 40 nM in presence of ATP by radiometric assay relative to control
# [3] = target: Serine/threonine-protein kinase N2 (Homo sapiens) (UniProt Q16513); experiment: Inhibition of human recombinant PKN2 at 40 nM in presence of ATP by radiometric assay relative to control
# Serine/threonine-protein kinase N2 (Homo sapiens), sequence (Q16513 whole entry, looked up): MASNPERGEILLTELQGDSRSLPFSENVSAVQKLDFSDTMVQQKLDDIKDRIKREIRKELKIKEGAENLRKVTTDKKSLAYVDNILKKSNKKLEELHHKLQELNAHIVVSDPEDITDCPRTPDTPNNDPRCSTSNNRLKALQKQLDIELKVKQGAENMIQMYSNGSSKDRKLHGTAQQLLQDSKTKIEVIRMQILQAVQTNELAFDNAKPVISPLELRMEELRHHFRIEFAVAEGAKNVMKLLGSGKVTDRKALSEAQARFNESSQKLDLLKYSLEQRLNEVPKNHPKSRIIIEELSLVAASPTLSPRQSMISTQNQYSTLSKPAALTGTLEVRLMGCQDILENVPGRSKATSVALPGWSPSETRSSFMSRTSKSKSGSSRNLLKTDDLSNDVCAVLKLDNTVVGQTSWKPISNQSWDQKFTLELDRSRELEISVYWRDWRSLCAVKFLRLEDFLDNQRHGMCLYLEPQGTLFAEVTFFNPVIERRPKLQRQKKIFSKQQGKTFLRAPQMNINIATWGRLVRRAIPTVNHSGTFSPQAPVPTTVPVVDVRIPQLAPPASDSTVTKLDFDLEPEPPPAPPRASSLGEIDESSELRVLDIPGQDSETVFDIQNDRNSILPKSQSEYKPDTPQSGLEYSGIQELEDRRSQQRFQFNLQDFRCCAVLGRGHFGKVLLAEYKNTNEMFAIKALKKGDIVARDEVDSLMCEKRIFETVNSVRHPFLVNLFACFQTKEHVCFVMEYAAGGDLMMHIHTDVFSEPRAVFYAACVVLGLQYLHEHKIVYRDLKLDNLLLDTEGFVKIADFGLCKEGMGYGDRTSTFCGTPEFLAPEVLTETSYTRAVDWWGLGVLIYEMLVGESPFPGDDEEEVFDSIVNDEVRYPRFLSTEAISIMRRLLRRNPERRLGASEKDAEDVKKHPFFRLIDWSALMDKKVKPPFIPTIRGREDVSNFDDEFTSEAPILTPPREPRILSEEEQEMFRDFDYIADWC
# [4] = target: T1, Tyrosine-protein kinase TXK (Homo sapiens) (UniProt P42681); experiment: Inhibition of human recombinant TXK at 40 nM in presence of ATP by radiometric assay relative to control
# T1 sequence (whole entry): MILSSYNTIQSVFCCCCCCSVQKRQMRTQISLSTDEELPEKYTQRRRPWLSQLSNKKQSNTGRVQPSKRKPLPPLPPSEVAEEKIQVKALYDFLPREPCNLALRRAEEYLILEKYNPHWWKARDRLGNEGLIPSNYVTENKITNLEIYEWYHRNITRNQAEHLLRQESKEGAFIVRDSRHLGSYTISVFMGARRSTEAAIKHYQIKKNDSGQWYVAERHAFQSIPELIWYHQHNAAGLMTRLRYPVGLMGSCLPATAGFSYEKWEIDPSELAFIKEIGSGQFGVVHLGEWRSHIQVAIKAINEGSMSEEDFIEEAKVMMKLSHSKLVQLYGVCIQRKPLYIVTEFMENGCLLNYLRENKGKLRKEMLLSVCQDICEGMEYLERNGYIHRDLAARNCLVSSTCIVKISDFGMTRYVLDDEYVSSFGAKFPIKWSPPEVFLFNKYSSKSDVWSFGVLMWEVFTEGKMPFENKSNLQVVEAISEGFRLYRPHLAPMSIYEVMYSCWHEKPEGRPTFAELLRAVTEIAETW
# [5] = target: Death-associated protein kinase 1 (Homo sapiens) (UniProt P53355); experiment: Inhibition of human recombinant DAPK1 at 40 nM related to control ULK1
# Death-associated protein kinase 1 (Homo sapiens), sequence (P53355 whole entry, looked up): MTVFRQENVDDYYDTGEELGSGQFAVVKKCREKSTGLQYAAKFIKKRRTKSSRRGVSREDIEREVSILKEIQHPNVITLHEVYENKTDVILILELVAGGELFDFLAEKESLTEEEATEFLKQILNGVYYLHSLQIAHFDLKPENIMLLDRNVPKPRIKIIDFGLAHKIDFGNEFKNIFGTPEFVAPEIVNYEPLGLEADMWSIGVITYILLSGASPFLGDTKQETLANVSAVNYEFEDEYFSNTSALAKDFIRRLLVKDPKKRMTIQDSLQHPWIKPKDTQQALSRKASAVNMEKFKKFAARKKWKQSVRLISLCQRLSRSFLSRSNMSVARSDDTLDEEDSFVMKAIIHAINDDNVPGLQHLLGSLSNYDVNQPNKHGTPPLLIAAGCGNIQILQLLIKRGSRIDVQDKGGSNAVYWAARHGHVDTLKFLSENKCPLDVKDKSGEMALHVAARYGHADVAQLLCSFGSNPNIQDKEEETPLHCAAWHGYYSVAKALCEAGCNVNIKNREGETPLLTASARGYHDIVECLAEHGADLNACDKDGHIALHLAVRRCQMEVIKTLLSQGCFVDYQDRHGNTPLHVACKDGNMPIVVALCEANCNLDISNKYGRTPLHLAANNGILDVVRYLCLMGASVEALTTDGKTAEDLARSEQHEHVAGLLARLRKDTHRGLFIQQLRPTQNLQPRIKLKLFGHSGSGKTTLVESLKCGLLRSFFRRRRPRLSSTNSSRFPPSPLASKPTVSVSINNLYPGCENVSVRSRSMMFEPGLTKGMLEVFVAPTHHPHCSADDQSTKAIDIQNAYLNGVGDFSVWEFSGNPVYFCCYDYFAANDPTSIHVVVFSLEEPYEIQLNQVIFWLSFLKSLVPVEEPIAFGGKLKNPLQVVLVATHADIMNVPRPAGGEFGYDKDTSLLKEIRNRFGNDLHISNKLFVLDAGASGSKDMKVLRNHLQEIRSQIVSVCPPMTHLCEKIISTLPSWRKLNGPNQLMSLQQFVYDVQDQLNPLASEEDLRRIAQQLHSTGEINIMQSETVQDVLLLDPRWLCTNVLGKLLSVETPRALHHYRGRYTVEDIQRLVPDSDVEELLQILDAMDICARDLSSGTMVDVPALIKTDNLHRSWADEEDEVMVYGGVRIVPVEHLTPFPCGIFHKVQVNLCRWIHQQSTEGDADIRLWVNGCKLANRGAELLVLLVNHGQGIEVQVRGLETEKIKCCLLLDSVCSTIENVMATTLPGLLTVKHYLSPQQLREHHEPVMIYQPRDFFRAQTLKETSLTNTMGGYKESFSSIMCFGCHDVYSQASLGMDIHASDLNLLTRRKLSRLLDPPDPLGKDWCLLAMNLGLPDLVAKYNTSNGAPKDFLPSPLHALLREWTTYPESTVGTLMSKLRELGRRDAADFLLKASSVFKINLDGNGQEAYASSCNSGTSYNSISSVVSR
# [6] = target: T2, Serine/threonine-protein kinase ICK (Homo sapiens) (UniProt Q9UPZ9); experiment: Inhibition of human recombinant ICK at 40 nM related to control ULK1
# T2 sequence (whole entry): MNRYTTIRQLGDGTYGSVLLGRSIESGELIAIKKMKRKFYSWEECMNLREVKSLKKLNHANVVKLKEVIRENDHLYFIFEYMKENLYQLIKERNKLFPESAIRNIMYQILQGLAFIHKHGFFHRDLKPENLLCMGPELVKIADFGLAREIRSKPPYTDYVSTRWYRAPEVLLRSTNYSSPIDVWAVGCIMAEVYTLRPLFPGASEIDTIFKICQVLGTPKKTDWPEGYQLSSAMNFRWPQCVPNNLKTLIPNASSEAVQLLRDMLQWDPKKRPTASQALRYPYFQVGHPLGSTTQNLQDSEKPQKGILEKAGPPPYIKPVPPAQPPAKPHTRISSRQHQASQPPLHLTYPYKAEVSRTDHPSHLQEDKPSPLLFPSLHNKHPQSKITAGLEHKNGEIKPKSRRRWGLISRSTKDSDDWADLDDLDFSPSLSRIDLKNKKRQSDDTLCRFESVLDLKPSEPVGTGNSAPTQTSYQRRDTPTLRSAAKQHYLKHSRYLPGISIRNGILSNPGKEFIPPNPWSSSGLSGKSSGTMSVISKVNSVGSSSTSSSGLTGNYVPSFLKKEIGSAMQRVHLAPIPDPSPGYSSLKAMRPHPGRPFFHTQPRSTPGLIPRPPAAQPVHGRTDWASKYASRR
# [7] = target: Ephrin type-A receptor 5 (Homo sapiens) (UniProt P54756); experiment: Inhibition of human recombinant EphA5 at 500 nM in presence of ATP by radiometric assay relative to control
# Ephrin type-A receptor 5 (Homo sapiens), sequence (P54756 whole entry): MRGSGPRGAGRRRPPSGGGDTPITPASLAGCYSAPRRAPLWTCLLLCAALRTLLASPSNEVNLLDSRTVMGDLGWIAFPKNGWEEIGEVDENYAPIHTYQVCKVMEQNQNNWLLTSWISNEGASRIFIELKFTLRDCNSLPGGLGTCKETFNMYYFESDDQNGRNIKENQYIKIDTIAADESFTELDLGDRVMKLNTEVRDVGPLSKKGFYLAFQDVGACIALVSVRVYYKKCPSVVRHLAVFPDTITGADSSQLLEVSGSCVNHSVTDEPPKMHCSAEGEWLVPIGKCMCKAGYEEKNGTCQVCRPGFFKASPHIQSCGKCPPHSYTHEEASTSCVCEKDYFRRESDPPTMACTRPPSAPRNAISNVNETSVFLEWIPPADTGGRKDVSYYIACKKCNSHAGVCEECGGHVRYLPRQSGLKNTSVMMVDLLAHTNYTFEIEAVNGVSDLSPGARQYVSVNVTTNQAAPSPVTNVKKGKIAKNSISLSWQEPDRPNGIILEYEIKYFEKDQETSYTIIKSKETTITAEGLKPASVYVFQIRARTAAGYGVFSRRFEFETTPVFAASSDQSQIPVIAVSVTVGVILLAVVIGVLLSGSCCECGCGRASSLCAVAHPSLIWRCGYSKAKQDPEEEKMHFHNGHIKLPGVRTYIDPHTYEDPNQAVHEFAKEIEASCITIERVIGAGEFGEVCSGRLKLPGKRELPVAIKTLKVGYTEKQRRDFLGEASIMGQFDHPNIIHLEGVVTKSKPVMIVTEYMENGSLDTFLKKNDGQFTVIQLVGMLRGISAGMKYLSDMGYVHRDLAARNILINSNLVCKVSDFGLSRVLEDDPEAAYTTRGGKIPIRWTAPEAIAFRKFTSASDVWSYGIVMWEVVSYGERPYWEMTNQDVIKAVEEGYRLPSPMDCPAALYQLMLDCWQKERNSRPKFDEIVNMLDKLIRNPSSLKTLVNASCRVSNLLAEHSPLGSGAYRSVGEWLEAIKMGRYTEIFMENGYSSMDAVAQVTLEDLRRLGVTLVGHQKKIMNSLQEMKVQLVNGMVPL
# [8] = target: RAC-gamma serine/threonine-protein kinase (Homo sapiens) (UniProt Q9Y243); experiment: Inhibition of human recombinant AKT3 at 500 nM related to control ULK1
# RAC-gamma serine/threonine-protein kinase (Homo sapiens), sequence (Q9Y243 whole entry): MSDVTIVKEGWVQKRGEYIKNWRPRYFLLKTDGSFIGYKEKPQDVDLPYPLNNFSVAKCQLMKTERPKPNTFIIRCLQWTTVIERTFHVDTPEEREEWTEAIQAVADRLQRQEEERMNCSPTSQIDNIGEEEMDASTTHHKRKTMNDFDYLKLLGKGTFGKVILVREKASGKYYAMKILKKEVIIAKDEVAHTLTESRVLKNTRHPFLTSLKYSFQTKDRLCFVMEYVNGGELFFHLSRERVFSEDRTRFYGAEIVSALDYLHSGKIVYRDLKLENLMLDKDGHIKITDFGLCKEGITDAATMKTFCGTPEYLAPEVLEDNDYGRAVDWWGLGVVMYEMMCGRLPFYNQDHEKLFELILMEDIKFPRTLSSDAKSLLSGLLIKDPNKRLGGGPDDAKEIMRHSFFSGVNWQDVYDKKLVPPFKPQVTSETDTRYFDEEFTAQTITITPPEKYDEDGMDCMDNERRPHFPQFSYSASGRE
# [9] = target: T3, Receptor-interacting serine/threonine-protein kinase 1 (Homo sapiens) (UniProt Q13546); experiment: Inhibition of human recombinant RIPK1 at 500 nM related to control ULK1
# T3 sequence (whole entry): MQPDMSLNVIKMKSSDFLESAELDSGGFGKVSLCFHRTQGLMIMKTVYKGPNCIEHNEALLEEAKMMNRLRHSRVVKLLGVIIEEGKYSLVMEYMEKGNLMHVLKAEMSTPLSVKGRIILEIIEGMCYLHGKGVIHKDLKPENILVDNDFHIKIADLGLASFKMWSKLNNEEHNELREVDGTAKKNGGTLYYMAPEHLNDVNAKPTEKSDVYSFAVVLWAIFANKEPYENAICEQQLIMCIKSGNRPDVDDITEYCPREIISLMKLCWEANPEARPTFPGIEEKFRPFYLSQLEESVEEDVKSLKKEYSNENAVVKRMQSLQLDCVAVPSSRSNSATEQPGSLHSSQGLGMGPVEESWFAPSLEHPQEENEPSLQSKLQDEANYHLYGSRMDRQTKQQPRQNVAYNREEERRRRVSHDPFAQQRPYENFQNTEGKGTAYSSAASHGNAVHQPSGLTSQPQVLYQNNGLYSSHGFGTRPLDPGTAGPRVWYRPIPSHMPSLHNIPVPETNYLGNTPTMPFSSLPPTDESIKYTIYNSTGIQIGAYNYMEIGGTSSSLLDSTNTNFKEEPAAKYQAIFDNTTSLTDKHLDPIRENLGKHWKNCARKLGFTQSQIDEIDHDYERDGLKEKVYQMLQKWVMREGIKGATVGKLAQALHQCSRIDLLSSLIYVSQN
# [10] = target: Serine/threonine-protein kinase 4 (Homo sapiens) (UniProt Q13043); experiment: Inhibition of human recombinant MST1 at 500 nM related to control ULK1
# Serine/threonine-protein kinase 4 (Homo sapiens), sequence (Q13043 whole entry, looked up): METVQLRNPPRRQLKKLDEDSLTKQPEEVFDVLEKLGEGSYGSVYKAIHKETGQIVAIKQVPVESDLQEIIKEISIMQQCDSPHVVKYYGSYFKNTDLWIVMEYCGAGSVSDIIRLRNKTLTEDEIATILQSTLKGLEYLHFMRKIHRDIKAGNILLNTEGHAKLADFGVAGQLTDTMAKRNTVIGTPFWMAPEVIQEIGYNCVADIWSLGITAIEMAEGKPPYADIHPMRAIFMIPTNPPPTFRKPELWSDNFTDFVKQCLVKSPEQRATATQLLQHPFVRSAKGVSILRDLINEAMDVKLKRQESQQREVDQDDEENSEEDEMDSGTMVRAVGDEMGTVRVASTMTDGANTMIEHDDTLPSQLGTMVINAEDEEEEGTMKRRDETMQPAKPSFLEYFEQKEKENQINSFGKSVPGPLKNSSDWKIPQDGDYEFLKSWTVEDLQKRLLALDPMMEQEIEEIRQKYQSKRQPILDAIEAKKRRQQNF
# [11] = target: Serine/threonine-protein kinase mTOR (Homo sapiens) (UniProt P42345); experiment: Inhibition of human recombinant FRAP at 15 nM in presence of ATP by radiometric assay relative to control
# [12] = target: Tyrosine-protein kinase receptor UFO (Homo sapiens) (UniProt P30530); experiment: Inhibition of human recombinant AXL at 15 nM related to control ULK1
# Procedure, shortened: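 Panel of 327 recombinant human kinases, each assayed in vitro by radiometric activity assay in duplicate at a single inhibitor concentration per compound, chosen with reference to its ULK1 inhibition. Activity remaining was expressed as percent of vehicle control, and percent inhibition was calculated as 100 minus percent activity remaining.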
# Tyrosine-protein kinase FRK (Homo sapiens), sequence (P42685 whole entry): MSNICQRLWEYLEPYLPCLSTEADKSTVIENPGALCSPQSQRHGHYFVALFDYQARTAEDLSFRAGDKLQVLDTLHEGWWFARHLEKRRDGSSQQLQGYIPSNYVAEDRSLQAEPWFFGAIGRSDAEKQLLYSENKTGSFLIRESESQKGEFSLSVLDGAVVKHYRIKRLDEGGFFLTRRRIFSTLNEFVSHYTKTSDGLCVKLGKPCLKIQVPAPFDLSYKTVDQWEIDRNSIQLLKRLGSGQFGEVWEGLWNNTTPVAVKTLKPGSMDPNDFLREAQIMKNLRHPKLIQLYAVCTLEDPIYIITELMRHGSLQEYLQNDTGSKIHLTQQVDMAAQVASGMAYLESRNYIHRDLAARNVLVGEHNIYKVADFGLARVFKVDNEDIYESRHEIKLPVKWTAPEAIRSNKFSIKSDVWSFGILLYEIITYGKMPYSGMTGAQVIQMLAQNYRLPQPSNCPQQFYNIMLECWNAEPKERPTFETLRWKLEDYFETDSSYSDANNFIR
structure (smiles),measurement,setting,value
O=C(N[C@@H](C1CC1)C(F)(F)F)c1cc(-c2cnn3cc(-c4ccc(F)cc4)cnc23)cs1,inhibition,[1],0%
same,inhibition,[2],2%
same,inhibition,[3],0%
same,inhibition,[4],13%
same,fold change (FC),[5],0
same,fold change (FC),[6],0
CNC(=O)c1ccccc1Oc1nc(Nc2cc(OC)c(OC)c(OC)c2)ncc1Br,inhibition,[7],19%
same,fold change (FC),[8],0.07
same,fold change (FC),[9],0.09
same,fold change (FC),[10],0
CC(C)[C@H](NC(=O)c1cc(-c2cnn3cc(-c4ccc(OCCN5CCCCC5)cc4)cnc23)cs1)C(F)(F)F,inhibition,[11],0%
same,fold change (FC),[12],0.13
